From ChEMBL document CHEMBL4364272, “Discovery of a Lead Triphenylethanamine Cholesterol Ester Transfer Protein (CETP) Inhibitor” (ACS Med Chem Lett, 2019) come the findings set out here.

The nature of data set [1]: Stability in mouse liver microsomes assessed as parent compound remaining at 50 uM preincubated for 5 to 7 mins followed by NADPH addition and measured 10 mins post-dose by LC-MS/MS. Type of data set: ADME, Microsome. Particulars: read-out: Stability. On the technique in general: Liver microsomes are a subcellular fraction often used to study metabolism.
In data set [2] the target is T1, Cholesteryl ester transfer protein (Homo sapiens, UniProt P11597).
T1 sequence (P11597 whole entry): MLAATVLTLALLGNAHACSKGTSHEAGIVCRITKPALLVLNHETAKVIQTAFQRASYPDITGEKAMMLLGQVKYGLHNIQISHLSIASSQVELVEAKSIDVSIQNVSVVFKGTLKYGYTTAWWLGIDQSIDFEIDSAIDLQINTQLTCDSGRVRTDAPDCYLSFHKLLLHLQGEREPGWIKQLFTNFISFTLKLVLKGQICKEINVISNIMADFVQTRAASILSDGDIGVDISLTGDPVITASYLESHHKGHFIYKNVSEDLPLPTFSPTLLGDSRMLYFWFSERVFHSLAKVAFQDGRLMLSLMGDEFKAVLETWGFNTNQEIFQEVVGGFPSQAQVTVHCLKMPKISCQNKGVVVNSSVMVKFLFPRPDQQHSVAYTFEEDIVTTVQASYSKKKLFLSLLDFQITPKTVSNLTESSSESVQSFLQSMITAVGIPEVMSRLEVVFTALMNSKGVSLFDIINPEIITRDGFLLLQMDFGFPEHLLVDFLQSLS
The data set is described as follows: Inhibition of CETP in human whole plasma assessed as reduction in [3H]-CE/HDL transfer incubated for 2.5 hrs by topcount scintillation counting assay. Type of data set: cell-free. The method, boiled down: (§1)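 CETP activity was measured by scintillation proximity assay and by human whole plasma assay. Each was run in duplicate at six concentrations, and the mean values were used to calculate IC50.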

Data set [3] in a line: Stability in human liver microsomes assessed as parent compound remaining at 50 uM preincubated for 5 to 7 mins followed by NADPH addition and measured 10 mins post-dose by LC-MS/MS. It is filed as ADME, Microsome. Particulars: read-out: Stability.
Data set [4] addresses Voltage-gated inwardly rectifying potassium channel KCNH2 (Homo sapiens, UniProt Q12809). The data set is described as follows: Inhibition of human ERG expressed in HEK293 cells by flux assay.
The target of data set [5] is T1, Cholesteryl ester transfer protein. Kind of data set: Inhibition of human recombinant CETP assessed as reduction in [3H]CE/HDL transfer incubated for 4 hrs by scintillation proximity assay. Put shortly: as §1
In general terms: In a scintillation proximity assay essentially only radioactivity close to the scintillant gives light.

The test system of data set [6] is Mus musculus. Kind of data set: In vivo inhibition of CETP in hCETP/apoB-100 dual transgenic mouse assessed as reduction in [3H]-CE transfer at 10 mg/kg, po administered via gavage measured after 2 to 8 hrs by radioactivity based assay. Type of data set: functional, organism-based.
The test system of another data set is CYP11B2. Kind of data set: Upregulation of CYP11B2 gene expression in human NCI-H295R cells at 0.1 uM measured after 24 hrs relative to control. It is filed as ADME, cell-based. The note with it: read-out: FC. Put shortly: (§2)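 H295R cells were incubated for 24 h with test agent at 10 μM or angiotensin-II at 0.1 μM. CYP11B1 and CYP11B2 mRNA levels were measured and expressed as fold of control.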

Another data set deals with CYP11B1. The data set is described as follows: Upregulation of CYP11B1 gene expression in human NCI-H295R cells at 0.1 uM measured after 24 hrs relative to control. It is filed as ADME, cell-based. The note with it: read-out: FC. The method, boiled down:
as §2

Data set [7] is described as follows: Oral bioavailability in Sprague-Dawley rat at 10 mg/kg administered via gavage measured upto 24 hrs by LC-MS/MS. Particulars: in vivo. It is filed as ADME, organism-based. The method, boiled down:
(§3)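 Single IV and oral doses: rat 1 mg/kg IV and 10 mg/kg PO; mouse 5 mg/kg IV and 10 mg/kg PO; monkey 1 mg/kg IV and 5 mg/kg PO. IV vehicle was 10% Cremophor/10% EtOH/80% H2O for rodents and 70% PEG-400/10% EtOH/20% H2O for monkey. Oral vehicle was 15% Miglyol 812/30% Capmul MCM/15% Triacetin/40% Cremophor RH40, or the Cremophor vehicle for rat. Vss, Cl, t1/2 and %F were derived.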

Data set [8] can be described thus: Volume of distribution at steady state in Sprague-Dawley rat at 1 mg/kg, iv or 10 mg/kg, po administered via gavage measured upto 24 hrs by LC-MS/MS. Type of data set: ADME, organism-based. The note with it: in vivo, read-out: Vdss. The method, boiled down:
as §3

A short description of data set [9]: Half life in Sprague-Dawley rat at 1 mg/kg, iv or 10 mg/kg, po administered via gavage measured upto 24 hrs by LC-MS/MS. The note with it: in vivo. Type of data set: ADME, organism-based. Put shortly: as §3
The subject of data set [10] is Mus musculus. Kind of data set: In vivo inhibition of CETP in hCETP/apoB-100 dual transgenic mouse assessed as reduction in [3H]-CE transfer at 1 mg/kg, po administered via gavage measured after 2 to 8 hrs by radioactivity based assay. Type of data set: functional, organism-based.
Data set [11] in a line: Clearance in Sprague-Dawley rat at 1 mg/kg, iv or 10 mg/kg, po administered via gavage measured upto 24 hrs by LC-MS/MS. It is filed as ADME, organism-based. Particulars: in vivo. The method, boiled down:
as §3

The target of data set [12] is T2, Cholesteryl ester transfer protein (Homo sapiens) (UniProt P11597).
T2 sequence (whole entry): T1 sequence (P11597 whole entry)
The data set is described as follows: Potency index, ratio of torcetrapib IC50 to test compound IC50 for inhibition of CETP in human whole plasma. Type of data set: cell-free.

The IC50 is the concentration that inhibits the measured activity by half. The bioavailability is dose-corrected exposure relative to a reference, in per cent. Higher therefore signals good availability. As a reminder, the half-life is the time in which the quantity being followed falls by half. High values mean slow loss, low ones fast loss.

Each structure is given as a SMILES string. The source made the active and inactive calls. The rule behind the calls is not given here. Bounds are passed on as bounds.

Sequence of Voltage-gated inwardly rectifying potassium channel KCNH2 (Q12809 whole entry): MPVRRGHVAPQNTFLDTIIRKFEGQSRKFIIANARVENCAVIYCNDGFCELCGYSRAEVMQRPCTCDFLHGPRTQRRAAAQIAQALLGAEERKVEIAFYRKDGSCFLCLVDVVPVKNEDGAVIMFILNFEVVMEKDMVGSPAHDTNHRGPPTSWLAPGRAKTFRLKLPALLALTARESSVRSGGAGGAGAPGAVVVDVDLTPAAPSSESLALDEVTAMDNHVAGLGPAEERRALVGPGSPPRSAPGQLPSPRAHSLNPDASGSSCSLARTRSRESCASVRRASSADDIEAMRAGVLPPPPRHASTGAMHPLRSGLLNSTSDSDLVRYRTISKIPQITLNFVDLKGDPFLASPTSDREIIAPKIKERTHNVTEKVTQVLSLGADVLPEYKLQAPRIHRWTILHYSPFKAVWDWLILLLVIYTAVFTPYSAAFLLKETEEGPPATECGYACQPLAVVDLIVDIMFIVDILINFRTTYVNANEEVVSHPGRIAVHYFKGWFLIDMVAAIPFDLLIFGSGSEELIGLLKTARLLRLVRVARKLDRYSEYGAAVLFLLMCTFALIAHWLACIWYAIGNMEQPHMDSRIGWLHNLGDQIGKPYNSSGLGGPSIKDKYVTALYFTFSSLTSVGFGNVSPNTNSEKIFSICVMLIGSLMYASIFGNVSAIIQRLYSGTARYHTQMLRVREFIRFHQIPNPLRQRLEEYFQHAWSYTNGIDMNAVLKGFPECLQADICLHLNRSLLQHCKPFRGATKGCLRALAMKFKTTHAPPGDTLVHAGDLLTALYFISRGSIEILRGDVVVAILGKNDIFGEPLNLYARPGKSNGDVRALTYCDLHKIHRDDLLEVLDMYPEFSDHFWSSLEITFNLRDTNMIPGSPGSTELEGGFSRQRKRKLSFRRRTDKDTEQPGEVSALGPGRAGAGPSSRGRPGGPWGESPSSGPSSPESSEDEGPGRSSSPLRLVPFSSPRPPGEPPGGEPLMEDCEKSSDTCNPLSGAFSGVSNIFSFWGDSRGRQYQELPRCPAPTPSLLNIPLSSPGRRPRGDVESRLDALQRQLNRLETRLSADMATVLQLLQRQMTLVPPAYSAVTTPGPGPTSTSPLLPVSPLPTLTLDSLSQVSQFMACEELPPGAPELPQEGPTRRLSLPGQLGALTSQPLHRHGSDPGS

Regarding `CC(C)Oc1cc([C@@](Cc2ccccc2)(NCC(N)C(O)(C(F)(F)F)C(F)(F)F)c2cc(F)cc(OC(F)(F)C(F)F)c2)ccc1F` (stereo partly specified), the remaining at 10 min, 50 µM in [1] came out at 68%; in data set [3], 81%. Besides, the IC50 is 200 nM in [2], more than 80000 nM in [4] and 26 nM in [5].
In the same order, the values of `CC(C)Oc1cc([C@@](Cc2ccccc2)(NCC(O)C(O)(C(F)(F)F)C(F)(F)F)c2cc(F)cc(OC(F)(F)C(F)F)c2)ccc1F` (stereo partly specified) are 100%, 100%, 58 nM, 12000 nM and 5 nM.
As to `CCOC(=O)N1c2ccc(C(F)(F)F)cc2[C@@H](N(Cc2cc(C(F)(F)F)cc(C(F)(F)F)c2)C(=O)OC)C[C@H]1CC`, the inhibition result in the data set with Mus musculus [6] was “Active”.
As to `CC(C)Oc1cc([C@@](Cc2ccccc2)(NC(=O)C(N)C(O)C(F)(F)F)c2cc(F)cc(OC(F)(F)C(F)F)c2)ccc1F` (stereo partly specified), the remaining at 10 min, 50 µM was 16% in [1] and 2% in [3]. In addition, the IC50 in data set [2] is 270 nM; in data set [5], 6 nM.
Take `CC[C@H](C)[C@H](NC(=O)[C@H](Cc1ccc(O)cc1)NC(=O)[C@@H](NC(=O)[C@H](CCCNC(=N)N)NC(=O)[C@@H](N)CC(=O)O)C(C)C)C(=O)N[C@@H](Cc1cnc[nH]1)C(=O)N1CCC[C@H]1C(=O)N[C@@H](Cc1ccccc1)C(=O)O` [ANGIOTENSIN II]: the fold induction at 24 h, 0.1 µM in the data set with CYP11B2 and in the data set with CYP11B1 was 4 throughout.
As to `CC(C)NC(C(=O)N[C@](Cc1ccccc1)(c1ccc(F)cc1)c1cc(F)cc(C(F)(F)F)c1)C(O)(C(F)(F)F)C(F)(F)F` (stereo partly specified), the remaining at 10 min, 50 µM in data set [1] is 54%; in [3], 71%. Also, the figures for the IC50 in data set [2], in data set [4] and in data set [5] were 7100 nM, 63000 nM and 230 nM, respectively.
Turning to `NC(C(=O)N[C@](Cc1ccccc1)(c1ccc(F)cc1)c1cc(F)cc(C(F)(F)F)c1)C(O)(C(F)(F)F)C(F)(F)F` (stereo partly specified), the remaining at 10 min, 50 µM came out at 72% in [1] and 100% in data set [3]. Further, the IC50 in data set [2] is 430 nM; in data set [4], more than 80000 nM; in [5] it was 11 nM.
In the same order, the values of `CNC(C(=O)N[C@](Cc1ccccc1)(c1ccc(F)cc1)c1cc(F)cc(C(F)(F)F)c1)C(O)(C(F)(F)F)C(F)(F)F` (stereo partly specified) are 87%, 62%, 6200 nM, 13000 nM and 140 nM.
On to `CC(C)(C)Oc1cc([C@@](Cc2ccccc2)(NC(=O)C(N)C(O)(C(F)(F)F)C(F)(F)F)c2cc(F)cc(OC(F)(F)C(F)F)c2)ccc1F` (stereo partly specified), for which the remaining at 10 min, 50 µM in [1] and in data set [3] was 100% each time. The IC50 in data set [2] is 140 nM; in data set [5], 5 nM.
Regarding `CC(C)Oc1cc([C@@](Cc2ccccc2)(NC(=O)C(O)C(O)(C(F)(F)F)C(F)(F)F)c2cc(F)cc(OC(F)(F)C(F)F)c2)ccc1F` (stereo partly specified), the remaining at 10 min, 50 µM came out at 100% in [1] and 89% in [3]. For the same compound, the IC50 in data set [2] turned out to be 84 nM; in data set [5], 1 nM.
For `NC(C(=O)N[C@@](Cc1ccccc1)(c1cc(F)cc(OC(F)(F)C(F)F)c1)c1ccc(Cl)cn1)C(O)(C(F)(F)F)C(F)(F)F` (stereo in doubt; 9a), the remaining at 10 min, 50 µM in [1] and in data set [3] was 100% throughout. Moreover, the figures for the IC50 in data set [2], in [4] and in [5] were 5900 nM, more than 80000 nM and 53 nM, respectively.
Consider `O=C(CC(O)(C(F)(F)F)C(F)(F)F)N[C@@](Cc1ccccc1)(c1cc(F)cc(C(F)(F)F)c1)c1ccc(Cl)cn1`, for which the remaining at 10 min, 50 µM in [1] was 91%; in data set [3] it was 92%. Also, the IC50 in data set [2] is 3800 nM; in data set [4], 22000 nM; in data set [5], 120 nM.
For `NC(C(=O)N[C@@](Cc1ccccc1)(c1cc(F)cc(OC(F)(F)C(F)F)c1)c1ccc(Cl)cn1)C(O)(C(F)(F)F)C(F)(F)F` (stereo in doubt; 9b), the IC50 was 940 nM in data set [2], more than 80000 nM in data set [4] (hek293) and 80 nM in data set [5].
With `O=C(N[C@@](Cc1ccccc1)(c1cc(F)cc(C(F)(F)F)c1)c1ccc(Cl)cn1)C(O)C(O)(C(F)(F)F)C(F)(F)F` (stereo partly specified), the figures for the IC50 in data set [2] and in data set [5] were 1400 nM and 35 nM, respectively.
In [7], `CC(C)Oc1cc([C@@](Cc2ccccc2)(NC(=O)C(N)C(O)(C(F)(F)F)C(F)(F)F)c2cc(F)cc(OC(F)(F)C(F)F)c2)ccc1F` (stereo partly specified) gave a bioavailability of 12%. Also, the Vd in data set [8] came to 0.5 L/kg. Moreover, the remaining at 10 min, 50 µM in data set [1] amounted to 90%; in data set [3] it was 95%. This compound showed a half-life in data set [9] of 1.9 h. Besides, the IC50 was 56 nM in data set [2], 44000 nM in [4] and 3 nM in data set [5]. Moreover, in the data set with Mus musculus [10], the inhibition result was “Active”. The compound also had a clearance in data set [11] of 5.4 mL/min/kg. Moreover, in [12], the Ratio IC50 turned out to be 2.
Consider `CN(C)C(C(=O)N[C@](Cc1ccccc1)(c1ccc(F)cc1)c1cc(F)cc(C(F)(F)F)c1)C(O)(C(F)(F)F)C(F)(F)F` (stereo partly specified), for which the remaining at 10 min, 50 µM in data set [1] turned out to be 82%; in [3], 58%. In addition, the IC50 was found to be 30000 nM in [2], 16000 nM in data set [4] and 3300 nM in data set [5].
